Data as given in ChEMBL document CHEMBL2146464, “Structure-activity relationship study of nitrosopyrimidines acting as antifungal agents” (Bioorg Med Chem, 2012).
The source made the active and inactive calls.

Tests used:
Assay type in all cases: functional, organism-based
[1] = system: Candida albicans; experiment: Antifungal activity against Candida albicans ATCC 10231 at 0.98 to 250 ug/mL after 48 hrs by NCCLS broth microdilution method
In short: (§1)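 Yeast MIC by NCCLS M27-A3 broth microdilution in RPMI-1640 buffered to pH 7.0 with MOPS. Twofold dilutions of 250–0.98 µg/mL, final DMSO ≤1%. Inoculum 1–5 × 10³ CFU/mL. Incubated at 30 °C in a moist dark chamber. Read visually at 48 h. MIC100 is the lowest concentration with no visible growth versus drug-free control.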

[2] = system: Aspergillus flavus; experiment: Antifungal activity against Aspergillus flavus ATCC 9170 at 0.98 to 250 ug/mL by NCCLS broth microdilution method
In short: (§2)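 MIC by broth microdilution per NCCLS M27-A3/M38-A2 in RPMI-1640 buffered to pH 7.0 with MOPS. Twofold dilutions from 250–0.98 µg/mL, final DMSO ≤1%. Inoculum 1–5 × 10³ CFU/mL. Incubated in a moist dark chamber, 30 °C for Aspergillus and 28–30 °C for dermatophytes. Read visually when control growth allowed. Endpoint is the lowest concentration giving total inhibition of visible growth (MIC100).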

[3] = system: Cryptococcus neoformans; experiment: Antifungal activity against Cryptococcus neoformans ATCC 32264 at 0.98 to 250 ug/mL after 48 hrs by NCCLS broth microdilution method; in short: as §1
[4] = system: Aspergillus niger; experiment: Antifungal activity against Aspergillus niger ATCC 9029 at 0.98 to 250 ug/mL by NCCLS broth microdilution method; in short: as §2
[5] = system: Nannizzia gypsea; experiment: Antifungal activity against Microsporum gypseum CCC 115 at 0.98 to 250 ug/mL by NCCLS broth microdilution method; in short: as §2
[6] = system: Trichophyton rubrum; experiment: Antifungal activity against Trichophyton rubrum CCC 110 at 0.98 to 250 ug/mL by NCCLS broth microdilution method; in short: as §2
[7] = system: Trichophyton mentagrophytes; experiment: Antifungal activity against Trichophyton mentagrophytes ATCC 9972 at 0.98 to 250 ug/mL by NCCLS broth microdilution method; in short: as §2
[8] = system: Aspergillus fumigatus; experiment: Antifungal activity against Aspergillus fumigatus ATCC 26934 at 0.98 to 250 ug/mL by NCCLS broth microdilution method; in short: as §2
[9] = system: Candida tropicalis; experiment: Antifungal activity against Candida tropicalis at 0.98 to 250 ug/mL after 48 hrs by NCCLS broth microdilution method; in short: as §1

Measured: Activity

CCOC(=O)C(Cc1ccccc1)Nc1nc(N)nc(OC)c1N=O (configuration not stated)
inactive: [1] | [2] | [3] | [4] | [5] | [6] | [7] | [8] | [9]

C[C@@H]1Nc2nc(N)nc(OCC3CCCCC3)c2NC1=O
inactive: [1] | [2] | [3] | [4] | [5] | [6] | [7] | [8] | [9]

Nc1nc(NCc2ccccc2)c(N=O)c(NCc2ccccc2)n1
inactive: [1] | [2] | [3] | [4] | [5] | [6] | [7] | [8] | [9]

CCOC(=O)CNc1nc(N)nc(OC)c1N=O
inactive: [1] | [2] | [3] | [4] | [5] | [6] | [7] | [8] | [9]

CCOC(=O)CCNc1nc(N)nc(OC)c1N=O
inactive: [1] | [2] | [3] | [4] | [5] | [6] | [7] | [8] | [9]

COc1nc(NCCO)nc(Nc2ccccc2)c1N=O
inactive: [1] | [2] | [3] | [4] | [5] | [6] | [7] | [8] | [9]

CCOC(=O)[C@H](Cc1ccccc1)Nc1nc(N)nc(OCC2CCCCC2)c1N=O
inactive: [1] | [2] | [3] | [4] | [5] | [6] | [7] | [8] | [9]

CCOC(=O)C(C)Nc1nc(N)nc(OC)c1N=O (configuration not stated)
inactive: [1] | [2] | [3] | [4] | [5] | [6] | [7] | [8] | [9]
